Measured values as given in ChEMBL document CHEMBL4321820, “Identification and Optimization of Mechanism-Based Fluoroallylamine Inhibitors of Lysyl Oxidase-like 2/3” (J Med Chem, 2019).

Assays:
[1] = Metabolic stability of the compound in dog plasma assessed as SSAO/plasma amine oxidase-mediated compound oxidation preincubated with SSAO/primary amine oxidase inhibitor, semicarbazide followed by incubation with compound and measured after 1 hr; assay type: ADME, Canis lupus familiaris
[2] = biological target: T1, Lysyl oxidase homolog 2 (Homo sapiens, UniProt Q9Y4K0); experiment: Inhibition of recombinant human C-terminal His-tagged […] (1-774 residues) expressed in mouse myeloma cells using putrescine as substrate preincubated with enzyme for 30 mins followed by substrate addition and measured every 2.5 mins for 30 mins by Amplex-Red oxidation assay; details: read-out: pIC50 (converted)
T1 sequence (Q9Y4K0 whole entry): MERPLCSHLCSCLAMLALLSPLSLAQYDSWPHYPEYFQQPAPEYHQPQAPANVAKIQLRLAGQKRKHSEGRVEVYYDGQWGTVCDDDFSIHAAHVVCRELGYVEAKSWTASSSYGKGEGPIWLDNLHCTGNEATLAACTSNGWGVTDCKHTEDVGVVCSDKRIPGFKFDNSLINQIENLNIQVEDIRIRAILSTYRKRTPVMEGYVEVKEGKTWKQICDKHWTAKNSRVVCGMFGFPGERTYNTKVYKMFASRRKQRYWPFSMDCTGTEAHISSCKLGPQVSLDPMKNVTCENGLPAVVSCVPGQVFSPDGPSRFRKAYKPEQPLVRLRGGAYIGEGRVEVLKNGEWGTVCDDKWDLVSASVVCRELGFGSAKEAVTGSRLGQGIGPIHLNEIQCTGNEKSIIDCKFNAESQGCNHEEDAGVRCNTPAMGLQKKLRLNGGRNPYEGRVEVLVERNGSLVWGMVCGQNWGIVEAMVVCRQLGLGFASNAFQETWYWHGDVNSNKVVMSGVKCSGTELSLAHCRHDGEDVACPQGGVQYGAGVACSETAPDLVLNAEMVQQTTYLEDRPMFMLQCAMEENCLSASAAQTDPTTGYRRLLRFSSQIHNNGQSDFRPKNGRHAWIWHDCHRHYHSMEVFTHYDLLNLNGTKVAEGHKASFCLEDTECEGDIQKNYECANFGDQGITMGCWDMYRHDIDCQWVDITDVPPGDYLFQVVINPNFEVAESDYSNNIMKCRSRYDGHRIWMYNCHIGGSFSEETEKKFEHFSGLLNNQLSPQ
In short: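 LOXL2 enzyme preincubated with compound for 30 min at 37 °C, then Amplex Red (120 µM) / HRP (1.5 U/mL) mix containing 5 mM putrescine added. Buffer: 1.2 M urea, 50 mM sodium borate, pH 8.2. H2O2 fluorescence (ex 565/em 590) read every 2.5 min for 30 min at 37 °C; BAPN 100 µM as positive control; n≥2.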

[3] = biological target: T2, Amine oxidase [flavin-containing] B (Homo sapiens, UniProt P27338); experiment: Inhibition of recombinant human MAOB expressed in baculovirus infected in BTI cells using benzylamine as substrate preincubated with enzyme for 30 mins followed by substrate addition and measured every 2.5 mins for 30 mins by Amplex-Red oxidation assay; details: human, 0.5 h
T2 sequence (P27338 whole entry): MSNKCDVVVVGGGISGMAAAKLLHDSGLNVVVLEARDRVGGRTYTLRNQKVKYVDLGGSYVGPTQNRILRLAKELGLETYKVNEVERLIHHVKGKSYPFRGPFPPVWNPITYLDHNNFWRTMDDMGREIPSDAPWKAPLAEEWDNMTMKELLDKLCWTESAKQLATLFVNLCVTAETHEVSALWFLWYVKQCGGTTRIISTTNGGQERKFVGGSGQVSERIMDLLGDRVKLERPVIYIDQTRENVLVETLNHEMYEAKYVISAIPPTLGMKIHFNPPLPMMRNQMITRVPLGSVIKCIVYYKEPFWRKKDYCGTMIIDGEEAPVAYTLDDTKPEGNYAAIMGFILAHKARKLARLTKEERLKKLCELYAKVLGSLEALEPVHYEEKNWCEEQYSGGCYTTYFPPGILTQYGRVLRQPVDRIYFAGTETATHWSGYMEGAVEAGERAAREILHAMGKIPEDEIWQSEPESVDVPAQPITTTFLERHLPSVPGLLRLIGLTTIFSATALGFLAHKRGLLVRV

[4] = biological target: T3, Amine oxidase [copper-containing] 3 (Homo sapiens, UniProt Q16853); experiment: Inhibition of recombinant human SSAO using benzylamine as substrate preincubated with enzyme for 30 mins followed by substrate addition and measured every 2.5 mins for 30 mins by Amplex-Red oxidation assay; details: read-out: pIC50 (converted)
T3 sequence (Q16853 whole entry): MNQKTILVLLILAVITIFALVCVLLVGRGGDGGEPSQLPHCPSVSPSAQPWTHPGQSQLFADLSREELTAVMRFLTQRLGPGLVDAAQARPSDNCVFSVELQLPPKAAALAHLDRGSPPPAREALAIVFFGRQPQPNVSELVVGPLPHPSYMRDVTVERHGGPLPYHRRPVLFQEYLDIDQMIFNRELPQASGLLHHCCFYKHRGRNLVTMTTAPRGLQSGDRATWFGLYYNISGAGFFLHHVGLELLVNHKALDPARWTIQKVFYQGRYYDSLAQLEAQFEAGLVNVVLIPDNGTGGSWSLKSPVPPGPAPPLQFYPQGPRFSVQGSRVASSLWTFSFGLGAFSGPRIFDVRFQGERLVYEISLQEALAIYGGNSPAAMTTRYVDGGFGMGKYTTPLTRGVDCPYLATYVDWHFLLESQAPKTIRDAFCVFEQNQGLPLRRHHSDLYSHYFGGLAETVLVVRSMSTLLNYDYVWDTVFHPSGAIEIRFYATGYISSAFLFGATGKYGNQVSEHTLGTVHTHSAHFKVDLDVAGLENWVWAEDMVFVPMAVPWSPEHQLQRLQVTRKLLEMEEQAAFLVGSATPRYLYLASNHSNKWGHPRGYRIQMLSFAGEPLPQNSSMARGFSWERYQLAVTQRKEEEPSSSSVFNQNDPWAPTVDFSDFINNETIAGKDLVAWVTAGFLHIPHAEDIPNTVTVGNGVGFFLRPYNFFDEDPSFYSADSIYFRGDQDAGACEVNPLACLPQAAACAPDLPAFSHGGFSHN

[5] = test system: SSAO/plasma amine oxidase; experiment: Metabolic stability of the compound in dog plasma assessed as SSAO/plasma amine oxidase-mediated compound oxidation by measuring parent compound remaining after 1 hr; assay type: ADME, Canis lupus familiaris; details: read-out: Stability
In short: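 Compound incubated in dog plasma; percentage of parent compound remaining measured after 1 hour.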

[6] = biological target: T4, Protein-lysine 6-oxidase (Bos taurus, UniProt P33072); experiment: Inhibition of LOX in bovine aorta using putrescine as substrate preincubated with enzyme for 30 mins followed by substrate addition and measured every 2.5 mins for 30 mins by Amplex-Red oxidation assay; assay type: tissue-based; details: read-out: pIC50 (converted)
T4 sequence (P33072 whole entry): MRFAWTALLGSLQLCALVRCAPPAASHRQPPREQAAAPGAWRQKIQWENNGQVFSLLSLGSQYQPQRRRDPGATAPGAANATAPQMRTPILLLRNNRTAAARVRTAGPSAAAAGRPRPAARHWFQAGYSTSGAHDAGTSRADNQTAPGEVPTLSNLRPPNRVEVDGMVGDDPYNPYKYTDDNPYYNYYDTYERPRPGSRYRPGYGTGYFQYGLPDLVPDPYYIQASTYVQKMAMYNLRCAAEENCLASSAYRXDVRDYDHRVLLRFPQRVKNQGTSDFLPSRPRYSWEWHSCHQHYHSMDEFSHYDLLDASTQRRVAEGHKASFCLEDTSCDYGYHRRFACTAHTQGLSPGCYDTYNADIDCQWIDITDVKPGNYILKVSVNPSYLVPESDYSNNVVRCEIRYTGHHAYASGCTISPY
In short: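 LOX extracted from calf aorta after PBS washing with 4 M urea/50 mM borate pH 8.2, concentrated on 10 kDa filters into 1.2 M urea/borate with protease inhibitors. Preincubated 30 min at 37 °C with compound, then Amplex Red/HRP with 10 mM putrescine; fluorescence read every 2.5 min for 30 min.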

[7] = biological target: T1, Lysyl oxidase homolog 2; experiment: Substrate activity at recombinant human C-terminal His-tagged […] (1-774 residues) expressed in mouse myeloma cells assessed as oxidative turnover at 30 uM measured after 30 mins by horseradish peroxidase-coupled amplex red reagent-based fluorescence assay relative to DMSO; assay type: ADME, cell-based; details: 0.5 h
In short: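 LOXL2 incubated with compound, no substrate present. Hydrogen peroxide generation read by Amplex Red/HRP fluorescence (ex 565, em 590 nm). Oxidative turnover at 30 min expressed relative to DMSO.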

[8] = biological target: T3, Amine oxidase [copper-containing] 3; experiment: Substrate activity at recombinant human SSAO assessed as compound oxidation by measuring oxidative turnover at 30 uM measured for 40 mins by horseradish peroxidase-coupled amplex red reagent-based fluorometric assay relative to DMSO; assay type: ADME
In short: (§1)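 Compound oxidation measured without substrate by peroxidase-coupled fluorometric read-out of resorufin formation over 40 min at 37 °C in HEPES buffer. Amplex Red 20 µM, HRP 4 U/ml, test compound at final 30 µM. Enzyme source was human recombinant SSAO or AOC4 from diluted dog serum. Benzylamine at 600 µM served as positive control. Signal is expressed relative to DMSO-only background, so a value near 1 means no turnover.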

[9] = biological target: T5, Lysyl oxidase homolog 2 (Homo sapiens) (UniProt Q9Y4K0); experiment: Inhibition of recombinant human C-terminal His-tagged […] (1-774 residues) expressed in mouse myeloma cells assessed as recovery of enzyme activity at 10XIC50 preincubated with bound enzyme for 30 mins followed by drug wash-out and later incubated with putrescine substrate and measured after 30 mins by Amplex-Red oxidation assay; assay type: cell-based; set-up: scale not given: the % may be the effect or the level left
T5 sequence (whole entry): T1 sequence (Q9Y4K0 whole entry)

[10] = Substrate activity at AOC4 in dog serum assessed as compound oxidation by measuring oxidative turnover at 30 uM measured for 40 mins by horseradish peroxidase-coupled amplex red reagent-based fluorometric assay relative to DMSO; assay type: ADME, cell-free, Canis lupus familiaris; in short: as §1

Row | Compound | Stability [1] | IC50 [2] [nM] | pIC50 [3] | IC50 [4] [nM] | remaining at 1 h [5] [%] | IC50 [6] [nM] | fold change (FC) [7] | fold change (FC) [8] | Activity [9] [%] | fold change (FC) [10]
1 | CN(C)S(=O)(=O)c1ccc(OCc2cn(C/C(F)=C/CN)nn2)c(Cl)c1.Cl | Stable | 20 | Not Active | > 31600 | 0 | 794 |  |  |  | 
2 | Cc1c(-c2cccc(S(=O)(=O)N(C)C)c2)c2cc(C(=O)O)ccc2n1C/C=C/CN.Cl |  | 794 |  |  |  | 3160 | 6 | 1 | 75 | 1.3
